Measurements as given in paper PMC3700807 (Planta medica, 2011).
In brackets after ≈: the same amount, converted by molar mass. Read-outs that look alike come from different tables or passages of the source.

Experiments:
[1] = Cytotoxicity to PMA transformed THP1 cells; assay type: cell-based; settings: human
[2] = system: Leishmania donovani axenic amastigotes; assay: Antileishmanial assay, axenic amastigotes; assay type: cell-based; settings: for IC90: Leishmania donovani, 72 h, read-out: Leishmania donovani Axenic Amastigotes IC90
[3] = system: Leishmania donovani promastigotes; assay: Antileishmanial assay, promastigotes; assay type: cell-based; settings: for IC90: Leishmania donovani, 72 h, read-out: Leishmania donovani Promastigotes IC90
[4] = system: Leishmania donovani amastigotes in THP1 macrophage cultures; assay: Antileishmanial macrophage-amastigote assay; assay type: cell-based; settings: mean ± S.D. of three observations; for IC50: Leishmania donovani, THP-1, read-out: Leishmania donovani Macrophage-Amastigotes IC50, amastigotes in THP1 macrophage cultures
[5] = system: Plasmodium falciparum D6 (chloroquine-sensitive clone); settings: data reported previously; cited from earlier work
[6] = system: Plasmodium falciparum W2 (chloroquine-resistant clone); settings: data reported previously; cited from earlier work
[7] = system: VERO cells; settings: VERO cells cytotoxicity; data reported previously; cited from earlier work
[8] = system: VERO cells; assay: Cytotoxicity to VERO cells; assay type: cell-based
[9] = system: C. krusei (ATCC 6258); assay: Antimicrobial susceptibility assay, C. krusei; assay type: cell-based; settings: highest test concentration 20 μg/mL
How it was run: (§1)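 Yeasts were tested by a modified CLSI broth-dilution method, with growth monitored by optical density. Amphotericin B was the drug control in each assay. IC50 (50% inhibition vs controls) was curve-fitted from duplicate readings. MIC is the lowest concentration allowing no detectable growth. For MFC, 5 μL from each clear well was plated on agar and incubated until growth was seen.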

[10] = system: Candida albicans (ATCC 90028); assay: Antimicrobial susceptibility assay, C. albicans; assay type: cell-based; settings: highest test concentration 20 μg/mL
How it was run: as §1

[11] = system: Transformed THP1 cells; assay: Cytotoxicity to PMA transformed THP1 cells; assay type: cell-based
[12] = system: Plasmodium falciparum D6 (chloroquine-sensitive clone); assay: In vitro antiplasmodial assay; assay type: cell-based; settings: chloroquine-sensitive clone D6
[13] = system: Cryptococcus neoformans (ATCC 90113); assay: Antimicrobial susceptibility assay, C. neoformans; assay type: cell-based; settings: highest test concentration 20 μg/mL
How it was run: as §1

[14] = system: Plasmodium falciparum W2 (chloroquine-resistant clone); assay: In vitro antiplasmodial assay; assay type: cell-based; settings: chloroquine-resistant clone W2
[15] = system: Aspergillus fumigatus (ATCC 204305); assay: Antimicrobial susceptibility assay, A. fumigatus; assay type: cell-based; settings: highest test concentration 20 μg/mL
How it was run: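 Broth-dilution susceptibility test in medium with 5% Alamar Blue for growth detection. Amphotericin B was the drug control in each assay. IC50 (50% inhibition vs controls) was curve-fitted from duplicate readings. MIC is the lowest concentration with no detectable growth. For MFC, 5 μL from each clear well was moved to agar and incubated until growth appeared.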

[16] = system: Staphylococcus aureus (ATCC 29213); assay: Antimicrobial susceptibility assay, S. aureus; assay type: cell-based; settings: highest test concentration 20 μg/mL
How it was run: (§2)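 Bacteria were tested by a modified CLSI broth-dilution method, with growth read as optical density. Ciprofloxacin was the drug control in each assay. IC50 (50% inhibition relative to controls) was fitted from duplicate readings. MIC is the lowest concentration with no detectable growth. For MBC, 5 μL from each clear well was transferred to agar and incubated until growth appeared.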

[17] = system: C. glabrata (ATCC 90030); assay: Antimicrobial susceptibility assay, C. glabrata; assay type: cell-based; settings: highest test concentration 20 μg/mL
How it was run: as §1

[18] = system: Mycobacterium intracellulare (ATCC 23068); assay: Antimicrobial susceptibility assay, M. intracellulare; assay type: cell-based; settings: highest test concentration 20 μg/mL
How it was run: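 Mycobacterium intracellulare (ATCC 23068) was tested by a modified broth susceptibility method, with growth detected in medium containing 5% Alamar Blue. IC50 was fitted against untreated controls from duplicate readings. MIC was taken as the lowest concentration with no detectable growth. For MBC, clear wells were subcultured onto agar and incubated until growth appeared. Ciprofloxacin was included as the drug control in each assay.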

[19] = system: methicillin-resistant S aureus (MRSA, ATCC 33591); assay: Antimicrobial susceptibility assay, MRSA; assay type: cell-based, Staphylococcus aureus; settings: highest test concentration 20 μg/mL
How it was run: as §2

[20] = quoted as basis for basifying to pH 11; no reference given; cited from earlier work
[21] = 37 °C, 72 hours, mean ± S.D. of three observations
[22] = 26 °C, 72 hours, mean ± S.D. of three observations
[23] = amastigotes in THP1 macrophage cultures

SMILES: C[C@@H]1N[C@H](CCCCCCCCCCC2=C[C@@H](CCCCCCCCCC[C@@H]3CC[C@@H](O)[C@H](C)N3)[C@@H]3CCCN3C2)CC[C@H]1O [Compound 3, prosopilosine]
- IC50 [1]: 2.33 ± 0.51 µg/mL (≈ 3.7 µM)
- IC90 [1]: 3.89 ± 0.51 µg/mL (≈ 6.17 µM)
- Leishmania donovani Axenic Amastigotes IC50 [2, 21]: 0.98 ± 0.12 µg/mL
- IC90 [2]: 6.49 ± 0.84 µg/mL (≈ 10.3 µM)
- Leishmania donovani Promastigotes IC50 [3, 22]: 0.17 ± 0.05 µg/mL
- IC90 [3]: 6.33 ± 1.07 µg/mL (≈ 10 µM)

SMILES: C[C@@H]1N[C@H](CCCCCCCCCCc2cc(CCCCCCCCCC[C@H]3CC[C@@H](O)[C@@H](C)N3)c[n+]3c2CCC3)CC[C@H]1O [Compound 5, isoprosopilosidine]
- IC50 ([1]; PMA transformed THP1 cells): 7.92 ± 1.22 µg/mL
- IC90 ([1]; PMA transformed THP1 cells): 19 µg/mL
- IC90 [2]: 24.8 ± 3.7 µg/mL
- IC90 [3]: 4.52 ± 0.74 µg/mL
- IC50 [4]: 5.87 ± 0.76 µg/mL

SMILES: C[C@H]1N[C@@H](CCCCCCCCCCC2=C[C@@H](CCCCCCCCCC[C@H]3CC[C@@H](O)[C@@H](C)N3)[C@@H]3CCCN3C2)CC[C@H]1O [Compound 6, juliprosopine]
- P. falciparum D6 IC50 [5]: 0.22 ± 0.025 µg/mL
- P. falciparum W2 IC50 [6]: 0.38 ± 0.05 µg/mL
- IC50 [1]: 3.43 ± 0.32 µg/mL (≈ 5.44 µM)
- IC90 [1]: 7.89 ± 1.2 µg/mL (≈ 12.5 µM)
- Leishmania donovani Axenic Amastigotes IC50 [2, 21]: 1.92 ± 0.19 µg/mL
- IC90 [2]: 6.25 ± 0.47 µg/mL (≈ 9.92 µM)
- Leishmania donovani Promastigotes IC50 [3, 22]: 0.29 ± 0.05 µg/mL
- IC90 [3]: 1.14 ± 0.21 µg/mL (≈ 1.81 µM)
- VERO IC50 [7]: 5 µg/mL

SMILES: C[C@@H]1N[C@H](CCCCCCCCCCc2cc(CCCCCCCCCC[C@@H]3CC[C@H](O)[C@H](C)N3)c3[n+](c2)CCC3)CC[C@@H]1O [Compound 7, juliprosine]
- VERO IC50 [8]: >23.8 µg/mL
- C. krusei IC50 [9]: -/-/- ((-) = Not active at the highest test concentration of 20 μg/mL)
- C. krusei MFC [9]: -/-/- ((-) = Not active at the highest test concentration of 20 μg/mL)
- C. krusei MIC [9]: -/-/- ((-) = Not active at the highest test concentration of 20 μg/mL)
- C. albicans IC50 [10]: -/-/- ((-) = Not active at the highest test concentration of 20 μg/mL)
- C. albicans MFC [10]: -/-/- ((-) = Not active at the highest test concentration of 20 μg/mL)
- C. albicans MIC [10]: -/-/- ((-) = Not active at the highest test concentration of 20 μg/mL)
- Cytotoxicity (Transformed THP1 cells) IC50 [11]: 19.5 ± 1.0 µg/mL
- Cytotoxicity (Transformed THP1 cells) IC90 [11]: >20 µg/mL
- Leishmania donovani Axenic Amastigotes IC50 [2, 21]: 2.58 ± 0.37 µg/mL
- Leishmania donovani Axenic Amastigotes IC90 [2, 21]: 29.8 ± 4.3 µg/mL
- P. falciparum D6 IC50 [12]: 0.17 ± 0.035 µg/mL
- C. neoformans IC50 [13]: 0.17 µg/mL
- C. neoformans MFC [13]: 0.63 µg/mL
- C. neoformans MIC [13]: 0.63 µg/mL
- P. falciparum W2 IC50 [14]: 0.15 ± 0.06 µg/mL
- Leishmania donovani Promastigotes IC50 [3, 22]: 1.38 ± 0.23 µg/mL
- Leishmania donovani Promastigotes IC90 [3, 22]: 5.85 ± 0.72 µg/mL
- A. fumigatus IC50 [15]: -/-/- ((-) = Not active at the highest test concentration of 20 μg/mL)
- A. fumigatus MFC [15]: -/-/- ((-) = Not active at the highest test concentration of 20 μg/mL)
- A. fumigatus MIC [15]: -/-/- ((-) = Not active at the highest test concentration of 20 μg/mL)
- S. aureus IC50 [16]: 3.0 µg/mL
- S. aureus MBC [16]: 10 µg/mL
- S. aureus MIC [16]: 5.0 µg/mL
- C. glabrata IC50 [17]: -/-/- ((-) = Not active at the highest test concentration of 20 μg/mL)
- C. glabrata MFC [17]: -/-/- ((-) = Not active at the highest test concentration of 20 μg/mL)
- C. glabrata MIC [17]: -/-/- ((-) = Not active at the highest test concentration of 20 μg/mL)
- M. intracellulare IC50 [18]: 0.80 µg/mL
- M. intracellulare MBC [18]: 5 µg/mL
- M. intracellulare MIC [18]: 1.25 µg/mL
- MRSA IC50 [19]: 3.03 µg/mL
- MRSA MBC [19]: 10 µg/mL
- MRSA MIC [19]: 5.0 µg/mL
- Leishmania donovani Macrophage-Amastigotes IC50 [4, 23]: 3.08 ± 0.43 µg/mL
- Leishmania donovani Macrophage-Amastigotes IC90 [4, 23]: 7.89 ± 1.91 µg/mL

SMILES: N=C(N)c1ccc(OCCCCCOc2ccc(C(=N)N)cc2)cc1 [Pentamidine, reference compound]
- IC50 ([1]; PMA transformed THP1 cells): > 20 µg/mL
- IC90 ([1]; PMA transformed THP1 cells): > 20 µg/mL
- Leishmania donovani Axenic Amastigotes IC50 [2, 21]: 2.09 ± 0.37 µg/mL
- IC90 [2]: 14.7 ± 2.2 µg/mL (≈ 43.2 µM)
- Leishmania donovani Promastigotes IC50 [3, 22]: 1.06 ± 0.32 µg/mL
- IC90 [3]: 3.86 ± 0.41 µg/mL (≈ 11.3 µM)
- IC50 [4]: 3 µg/mL (≈ 8.81 µM)
- Leishmania donovani Macrophage-Amastigotes IC50 [4, 23]: 2.97 ± 0.44 µg/mL

SMILES: NCCc1c[nH]c2ccccc12 [tryptamine]
- pKa [20]: 10.2
